The text below walks through data of PubChem BioAssay.

The nature of experiment [1]: inhibitors of TNFa-induced NFkB p65 translocation, primary screen, imaging, HUVEC, MLSMR starter and 10KST1 sets (AID 438).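 For inhibition: signal is the nuclear over cytoplasmic p65 intensity ratio per well.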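 Note: compound added about 3h40 before a 20 min TNFalpha stimulation.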 To be noted: HUVEC TNFa-induced p65 nuclear translocation; cell count: measured here: nuclei count (cytotoxicity indicator), at 2.08 µM; inhibition: at 2 µM, stronger effect = higher value, 0% TNFa-plus-vehicle, 100% no-TNFa wells.
Experiment [2] is described as follows: endothelial E-selectin expression blockers – imaging, HUVEC, immunofluorescence, MLSMR starter and 10KST1 sets, primary screen (AID 487;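 active = visually confirmed hit in the image check and inhibition above 20%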;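 for inhibition: signal is fraction of cell area covered by stained E-selectin grains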;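 for nuclei count: 100% = median nuclei count of all wells on the same plate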). Particulars: HUVEC TNFalpha-induced E-selectin immunofluorescence imaging, at 2 µM; inhibition: stronger effect = higher value; nuclei count: measured here: cell number, toxicity.
The nature of experiment [3]: Primary imaging screen for DUSP6 inhibitors that restore phospho-Erk in transfected HeLa cells, chemical complementation (AID 609;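 active = compounds giving at least 50% inhibition in the cell-based MKP-3 phosphatase rescue imaging test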;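 for inhibition: phospho-Erk level distribution per well compared with pooled transfected vehicle control wells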). To be noted: HeLa MKP-3 transfected, phospho-Erk imaging KS statistic, at 10 µM, cells stimulated with TPA for 15 min.
Experiment [4] addresses Dual specificity protein phosphatase 6 (Homo sapiens) (UniProt Q16828). The description is as above. Particulars: HeLa MKP-3 transfected, phospho-Erk imaging KS statistic; at 10 µM; stronger effect = higher value; cells stimulated with TPA for 15 min.
Experiment [5] addresses Voltage-gated potassium channel subunit beta-2 (Rattus norvegicus) (UniProt P62483). Description: inhibitors of rat Kvbeta2 reductase activity – biochemical, NADPH fluorescence, primary screen (AID 622;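 active = fluorescence slope higher than the sample average by over 3 SD, cut at about -0.22 in these data, passing the limit was not always enough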;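 note: slope of raw intensity against log time taken from 70 to 1610 s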). To be noted: recombinant KvBeta, 4-cyanobenzaldehyde reduction, at 10 µM, stronger effect = higher value.
For experiment [6] the target is unchanged. The experiment is described as follows: enhancers of rat Kvbeta2 NADPH turnover – biochemical, NADPH fluorescence, primary screen (AID 623;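 active = NADPH fluorescence slope more negative than the mean of all samples by about 3 SD, 99.7% confidence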;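 note: fluorescence intensity change per second fitted from 20 to 320 s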). To be noted: Recombinant KvBeta, NADPH fluorescence decrease slope, 10 min; at 10 µM; stronger effect = lower value.
The target of experiment [7] is Alpha-2C adrenergic receptor (Homo sapiens) (UniProt P18825). The experiment is described as follows: compounds altering alpha2C-coupled GIRK flux – cell-based, HEK293 alpha2C/GIRK1/2, thallium flux, primary screen (AID 624;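 active = fluorescence slope after compound addition differing from the mean of all screened samples at 99.7% confidence, in either direction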;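 note: slope of fluorescence ratio to pre-addition baseline per second over 15 to 24 s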). To be noted: thallium flux BTC fluorescence, at 10 µM, actives lie on both sides.
Chain of Alpha-2C adrenergic receptor (Homo sapiens) (P18825 whole entry, looked up): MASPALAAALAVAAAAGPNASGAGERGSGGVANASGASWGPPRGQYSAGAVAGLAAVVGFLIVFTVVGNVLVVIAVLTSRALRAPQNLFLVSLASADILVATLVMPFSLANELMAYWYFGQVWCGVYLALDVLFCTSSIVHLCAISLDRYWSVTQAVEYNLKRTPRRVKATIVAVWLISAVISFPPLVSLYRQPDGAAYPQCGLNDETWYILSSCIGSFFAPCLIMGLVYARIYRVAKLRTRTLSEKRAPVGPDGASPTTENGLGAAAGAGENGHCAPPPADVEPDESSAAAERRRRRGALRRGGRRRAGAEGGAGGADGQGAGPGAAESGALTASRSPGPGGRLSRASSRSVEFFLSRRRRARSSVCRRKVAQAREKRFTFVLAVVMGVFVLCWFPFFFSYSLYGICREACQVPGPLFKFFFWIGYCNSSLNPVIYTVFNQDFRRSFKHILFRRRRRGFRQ
Experiment [8] can be described thus: inhibitors of larval lipid processing in zebrafish, primary screen, whole organism, PED6 fluorescence, gall bladder and intestine (AID 686;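 active = a full or partial loss of lipid-probe fluorescence in the fish gall bladder, intestine or both, judged by eye; inactive = no fluorescence loss, or compound toxic to the fish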;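 note: larvae 5 to 7 days old with five fish per well; signal comes from phospholipase A2 cleavage of quenched PED6 carried via bile; overnight exposure to compound and PED6 before scoring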). To be noted: Zebrafish larvae PED6 lipid processing, fluorescence scoring; screened at 20 µM (by protocol). The method in brief:
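System: live zebrafish larvae aged 5-7 days, whole organism; measure: graded gall bladder and intestinal fluorescence inhibition per well; incubation: overnight exposure; reagent: ingested quenched lipid PED6 at 100 nM; signal: By-eye fluorescence microscopy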

Experiment [9] can be described thus: loss of swimming-algae plug formation – whole organism, Chlamydomonas reinhardtii, WT vs cilia-less mutant, absorbance, 96-well, primary screen (AID 463189;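 active = inhibition at or above 50% relative to wild type and mutant plate controls; inactive = inhibition below 50%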;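 note: 0% = wild type cc124 cells in DMSO and 100% = ciliumless bld1 mutant cells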). To be noted: Chlamydomonas reinhardtii gravitaxis, OD600 absorbance, 2 days; at 10 µM; stronger effect = higher value.
The mark [10] stands for this setting: measured here: cell density z-score.
The mark [11] stands for this setting: measured here: nuclear c-Myc green intensity z-score.
Setting [12] is: measured here: nuclear pErk red intensity z-score, stronger effect = higher value.

Each structure is given as a SMILES string. Active and inactive are the calls of the source.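 Rule for the calls, unless noted: active = inhibition above 20% together with a positive visual image hit; inconclusive = visual image hit but inhibition not above 20%; inactive = no visual image hit.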

Chain of Dual specificity protein phosphatase 6 (Homo sapiens) (Q16828 whole entry, looked up): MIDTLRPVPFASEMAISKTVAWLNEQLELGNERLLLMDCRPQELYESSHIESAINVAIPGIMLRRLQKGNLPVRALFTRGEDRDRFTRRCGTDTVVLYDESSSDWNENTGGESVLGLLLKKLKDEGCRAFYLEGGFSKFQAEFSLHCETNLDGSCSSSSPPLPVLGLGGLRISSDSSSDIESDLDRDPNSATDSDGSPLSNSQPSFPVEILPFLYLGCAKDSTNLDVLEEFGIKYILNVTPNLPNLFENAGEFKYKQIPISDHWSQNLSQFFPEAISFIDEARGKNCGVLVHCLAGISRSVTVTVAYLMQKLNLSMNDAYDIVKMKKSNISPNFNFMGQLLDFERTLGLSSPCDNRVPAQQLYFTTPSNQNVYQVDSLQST
Chain of Voltage-gated potassium channel subunit beta-2 (Rattus norvegicus) (P62483 whole entry, looked up): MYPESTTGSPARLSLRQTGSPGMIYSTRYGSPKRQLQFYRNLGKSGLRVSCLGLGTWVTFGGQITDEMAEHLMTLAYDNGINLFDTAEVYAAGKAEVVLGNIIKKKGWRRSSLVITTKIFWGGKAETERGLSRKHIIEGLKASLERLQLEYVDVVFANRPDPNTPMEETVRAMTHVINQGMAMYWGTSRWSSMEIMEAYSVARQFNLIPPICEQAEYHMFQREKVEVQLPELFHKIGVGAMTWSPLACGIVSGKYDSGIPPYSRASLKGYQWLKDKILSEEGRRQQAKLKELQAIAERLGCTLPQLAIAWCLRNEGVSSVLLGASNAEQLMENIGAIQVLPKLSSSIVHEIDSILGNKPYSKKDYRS

For the compound `Cc1nc2c(c(=O)n1CC1CCCO1)c1nc3ccccc3nc1n2Cc1ccc2c(c1)OCO2` (stereo unspecified), the cell count in [1] was determined as 281. Moreover, the inhibition in experiment [1] is -7.1% (inactive); in experiment [2] it was -128% (inactive); in experiment [4] it was -0.584% (inactive); in [9], 9.64% (inactive). Also, in [2], the nuclei count stood at 80.3%. Besides, the z-score in [3] (setting [10]) is 2.15; in [3] (setting [11]) it was -0.362; in experiment [3] (setting [12]), -1.56. Moreover, in experiment [5], the fluorescence slope is -0.42 (inactive). Also, the NADPH fluorescence slope in experiment [6] was -0.000106 (inactive). Moreover, in experiment [7], the slope is 0.00645 (inactive). The compound was classed as inactive in experiment [8].
Turning to `CCOC(=O)c1[nH]c2ccc(OC)cc2c1C`, the cell count in [1] worked out at 547. Moreover, the inhibition in experiment [1] is -3.8% (inactive); in [2] it was -0.1% (inactive); in [4], -12.3% (inactive); in [9] it was 1.77% (inactive). In addition, the nuclei count in experiment [2] was determined as 171%. Besides, the results for the z-score in experiment [3] (setting [10]), in experiment [3] (setting [11]) and in experiment [3] (setting [12]) were -0.421, -0.589 and 0.677, respectively. Moreover, the fluorescence slope in [5] is -0.361 (inactive). Also, the NADPH fluorescence slope in [6] is -2.9e-05 (inactive). Moreover, in experiment [7], the slope is 0.0043 (inactive). In experiment [8], the compound was called inactive.
As to `C=CCn1c(SCC(=O)OC)nc2sc3c(c2c1=O)CCN(C)C3`, the cell count in [1] was determined as 489. The inhibition is 5.2% (inactive) in [1], -55.9% (inactive) in [2], 1.48% (inactive) in experiment [4] and -3.61% (inactive) in [9]. Besides, the nuclei count in experiment [2] turned out to be 177%. Further, the figures for the z-score in [3] (setting [10]), in experiment [3] (setting [11]) and in [3] (setting [12]) were 0.349, 0.211 and -0.762, respectively. Besides, in [5], the fluorescence slope is -0.234 (inactive). Also, the NADPH fluorescence slope in [6] is -1.8e-05 (inactive). In [7], the slope was 0.00333 (inactive). For the same compound, in experiment [8], the result was inactive.
Take `Cn1c(N2CCOCC2)nc2c1c(=O)n(Cc1ccc(Cl)c(Cl)c1)c(=O)n2C`: in experiment [1], the cell count is 616. The inhibition is -1.9% (inactive) in [1], -39.8% (inactive) in [2], 2.46% (inactive) in experiment [4] and 24.4% (inactive) in experiment [9]. Moreover, the nuclei count in experiment [2] worked out at 146%. In addition, the z-score in [3] (setting [10]) was -0.645; in [3] (setting [11]), 0.0379; in experiment [3] (setting [12]), -0.103. In [5], the fluorescence slope is -0.474 (inactive). Further, the NADPH fluorescence slope in experiment [6] was -0.000203 (inactive). The slope in experiment [7] is 0.00465 (inactive). In addition, the call in experiment [8] was inactive.
For `C=CCn1c(=S)[nH]c2nc3c(cc2c1=O)CCCC3`, the cell count in experiment [1] amounted to 546. The inhibition was -1% (inactive) in experiment [1], -44.7% (inactive) in experiment [2], -7.28% (inactive) in [4] and -0.142% (inactive) in experiment [9]. Moreover, the nuclei count in [2] turned out to be 112%. Also, the z-score in [3] (setting [10]) is -0.436; in experiment [3] (setting [11]), 2.14; in experiment [3] (setting [12]), 0.929. For the same compound, the fluorescence slope in [5] is -0.428 (inactive). Further, in [6], the NADPH fluorescence slope was 4.7e-06 (inactive). Further, the slope in experiment [7] was 0.0129 (inactive). The compound was called inactive in [8].
For `CC(C)(C)NCC(=O)c1c[nH]c2ccccc12`, the cell count in experiment [1] is 535. The inhibition in experiment [1] is -1.7% (inactive); in experiment [2], -49.5% (inactive); in [4], -1.75% (inactive); in experiment [9], -1.18% (inactive). The compound further came in with a nuclei count in experiment [2] of 146%. The z-score in [3] (setting [10]) was -0.736; in experiment [3] (setting [11]) it was 1.42; in experiment [3] (setting [12]) it was -0.666. Besides, in [5], the fluorescence slope was -0.35 (inactive). Moreover, the NADPH fluorescence slope in [6] is 5.2e-06 (inactive). For the same compound, in experiment [7], the slope was 0.00435 (inactive). For the same compound, the outcome in experiment [8] was inactive.
For `Cc1ccc(NC(=O)CSC2=C(C#N)C(c3ccco3)C3=C(CCCC3=O)N2)cc1` (stereo unspecified), the cell count in [1] was 382. Besides, the inhibition in experiment [1] is 1.6% (inactive); in experiment [2], -118% (inactive); in experiment [4], -0.584% (inactive); in [9], 32.7% (inactive). Further, the nuclei count in experiment [2] was found to be 144%. For the same compound, the z-score in experiment [3] (setting [10]) was 1.1; in [3] (setting [11]), -0.193; in [3] (setting [12]), -0.0699. Also, the fluorescence slope in [5] is -0.438 (inactive). The NADPH fluorescence slope in [6] is -5.7e-07 (inactive). For the same compound, the slope in [7] was 0.00635 (inactive). The call in experiment [8] was inactive.

By inhibition is commonly meant the drop in the measured response relative to a control, in per cent.
